Assay: Toxicity liver stage against HepG2, at 10uM
Assay type: cell-based
Set-up: test concentration 10 uM, cell line HepG2-A16-CD81EGFP
Conditions: human, HepG2-A16-CD81EGFP cells; read-out: INHIBITION
Summary of the method: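 Uninfected HepG2-A16-CD81EGFP cells, 3 × 10^3 per well, 1536-well, plated on prespotted compound at 10 μM final, parasite-free screening media added to match infected plates; puromycin 10 μM positive, DMSO 0.5% negative; run in parallel with 48 h PbLuc assay at 37 °C, 5% CO2; viability by CellTiter-Glo luminescence, normalized to controls.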

Compared with `COCCN1C[C@@H]2[C@@H](OC)CCN(Cc3ccsc3)[C@@H]2C1`, `COCCN1C[C@H]2[C@@H](C1)N(Cc1cnn(C)c1)CC[C@H]2OC` is higher in cytotoxicity at 10 µM: 2.78% for the first, 8.47% for the second.

Going from `CC(C)C1CN(C(=O)c2cn3cc(Cl)cnc3n2)CCCN1CC1CC1` (stereo not given) to `CC(C)N1CCC(c2ccnc3c(C(=O)N4CCCC4)ncn23)CC1`, the cytotoxicity at 10 µM falls from 3.46% to -5.49%.

First: O=C(c1sccc1C1CC1)N1CCN(c2nccs2)CC1
Second: CCOc1cc(C)nc(N2CCN(C(=O)c3ccnn3C)CC2)n1
The cytotoxicity at 10 µM of the first is higher: 1.41% for the first, -4.37% for the second.

First: Cc1cc(N(C)C)nc(C2(C)CCCN2C(=O)c2cncnc2C)n1 (stereo not given)
Second: CCc1cc(N(C)Cc2ccnc(C)c2)n2nc(C)c(C)c2n1
The cytotoxicity at 10 µM of the first is lower: -11.3% for the first, 61.6% for the second.

Compared with `COc1c(CNCc2ccc(OCC(N)=O)cc2)c(C)nn1C`, `COc1cccc(C(NCc2ccc(SC)cc2)c2nccn2C)c1` (stereo not given) is lower in cytotoxicity at 10 µM: -3.81% for the first, -5.54% for the second.

Going from `COc1ccc(Br)cc1SCCCS(C)(=O)=O` to `CCOc1ccc(C(=O)NS(=O)(=O)c2cncc(Br)c2)cc1OC`, the cytotoxicity at 10 µM falls from 3.85% to -5.07%.

Going from `Cc1ccc(C)c(NC(=O)N2C[C@H](N(C)C)C[C@H]2CO)c1` to `Cc1ccc(C2CN(CCS(=O)(=O)C(C)C)CCO2)c(C)c1` (stereo not given), the cytotoxicity at 10 µM rises from -0.861% to 8.25%.

Going from `c1ccc2c(N3CCOCC3)cnnc2c1` to `CCNC(=O)O[C@H]1COCCN(c2nc3ccccc3s2)C1`, the cytotoxicity at 10 µM rises from -6.06% to -3.04%.

Going from `c1csc(COC[C@H]2CCC[C@]23CN(Cc2ccoc2)CCO3)n1` to `c1cncc(COC[C@@H]2CCC[C@@]23CNCCO3)c1`, the cytotoxicity at 10 µM falls from -67.3% to -106%.

First: CCC1COCCN1C(=O)NCc1nccn1CC(C)C (stereo not given)
Second: Cc1cnn(CC2CCCN2Cc2nccn2CC(F)(F)F)c1 (stereo not given)
The cytotoxicity at 10 µM of the first is higher: -3.36% for the first, -8.5% for the second.

Compared with `CC(COc1ccccc1)NS(C)(=O)=O` (stereo not given), `COc1ccccc1N(C)S(=O)(=O)c1cc(C(=O)O)cs1` is lower in cytotoxicity at 10 µM: -4.05% for the first, -5.82% for the second.

Compared with `Cn1nccc1-c1ncc2c(c1C(=O)O)CCN(Cc1ccncc1)C2`, `CC(C)c1ncc2c(n1)CN(CCCc1nc3ccccc3o1)CC2` is lower in cytotoxicity at 10 µM: 6.1% for the first, -13.2% for the second.

Going from `Cc1csc([C@H]2C[C@@H]3CCN(C(=O)c4ccnnc4)C[C@H]3O2)n1` to `Cc1csc(NC(=O)[C@@H]2C[C@H]3[C@H](CCN3c3ncccn3)O2)n1`, the cytotoxicity at 10 µM falls from -1.95% to -13.8%.

Compared with `O=C(c1cccs1)N1CCC2(CC1)CN(c1ccsc1)C(=O)CO2`, `Cn1nccc1C(=O)N1CCCC2(CCN(c3ccsc3)C2=O)C1` (stereo not given) is lower in cytotoxicity at 10 µM: -70.5% for the first, -121% for the second.

Compared with `Cc1ccc(CN(Cc2c[nH]cn2)C2CC(C)(C)NC(C)(C)C2)o1`, `CC(C)N(C)Cc1cnc2n1CCN(CCc1ccccc1)C2` is lower in cytotoxicity at 10 µM: -0.105% for the first, -4.58% for the second.

First: COc1ccc(C(=O)NS(=O)(=O)c2cccc(C#N)c2)cc1
Second: COC(=O)c1cccc(S(=O)(=O)Nc2ccc(F)c(C(N)=O)c2)c1
The cytotoxicity at 10 µM of the first is lower: -2.97% for the first, 8.67% for the second.

Going from `COCCNC(=O)[C@H]1CN(Cc2scnc2C)C[C@H]2OCC[C@@H]12` to `COCCNC(=O)[C@H]1C[C@@H]2CCN(c3ccncn3)C[C@H]2O1`, the cytotoxicity at 10 µM rises from -8.94% to 2.4%.

Compared with `CN(C)CC(=O)N1CCC2(CC1)Cc1ccccc1CN(C)C2=O`, `Cc1c(C(=O)N2CCC3(CCC(=O)N(CCN(C)C)C3)CC2)ccn1C` is lower in cytotoxicity at 10 µM: -2.96% for the first, -4.06% for the second.

First: Cn1ccnc1CN(CCCO)CC(F)(F)F
Second: Cc1cnn(CCNCC(O)COc2cccc(C(F)(F)F)c2)c1 (stereo not given)
The cytotoxicity at 10 µM of the first is higher: 5.68% for the first, -21.7% for the second.

Going from `CCOc1cc(=O)n2c(c1C(=O)OCc1ccc(C)cc1)CCCC2` to `O=C(COc1coc(CN2CCCCC2)cc1=O)c1ccc(Cl)cc1`, the cytotoxicity at 10 µM rises from 3.11% to 3.13%.

First: CCc1nc(N2CCN(c3ncccc3C#N)CC2)c2cnn(C)c2n1
Second: Cc1nc(N2CCCC2)ncc1-c1cc(O)nc(N2CCOCC2)n1
The cytotoxicity at 10 µM of the first is higher: 10.8% for the first, 10.4% for the second.

Going from `COc1cccc([C@@H]2N[C@H](c3nccs3)Cc3ccsc32)c1OC` to `COc1cccc(CNC2CCCOc3cc(C)ccc32)n1` (stereo not given), the cytotoxicity at 10 µM rises from 5.24% to 8.53%.

Compared with `CC(C)N1CCC(NC(=O)NCc2ccccc2)CC1`, `Cn1cc(CCNC(=O)NC2CCN(Cc3ccccn3)CC2)cn1` is lower in cytotoxicity at 10 µM: 5.89% for the first, -16.4% for the second.

Going from `CCCc1nn(Cc2csc(CC)n2)c(=O)o1` to `CCc1nc(CN2CCCC(N(C)CCc3cccs3)C2)no1` (stereo not given), the cytotoxicity at 10 µM rises from -43.1% to 15.5%.

Going from `CN(Cc1ccco1)C(=O)CN1CCCC(Cn2cncn2)C1` (stereo not given) to `Cc1nc(CN2CCCC(Cn3cncn3)C2)nc2ccccc12` (stereo not given), the cytotoxicity at 10 µM falls from -4% to -16.2%.

Going from `O=C(Nc1ncc[nH]1)c1cc(-c2cccnc2)n[nH]1` to `Cc1cncc(C(=O)N2CCNCC2C(=O)Nc2ccc(C)nc2)c1` (stereo not given), the cytotoxicity at 10 µM falls from 5.69% to -5.19%.

Going from `CC(=O)N1CCn2c(nnc2C2CCCCN2Cc2ccccc2Cl)C1` (stereo not given) to `O=C(Cn1ccc2ccccc21)Nc1cc(N2CCCC2)ncn1`, the cytotoxicity at 10 µM falls from 10.6% to 4.24%.

Compared with `O=C(Cc1ccc(F)cc1)NCCNc1cc(N2CCCC2)cnn1`, `CCNC(=O)C1CCN(Cc2ccc(C(=O)Nc3cnns3)cc2)C1` (stereo not given) is higher in cytotoxicity at 10 µM: -3.29% for the first, 9.2% for the second.

First: COCCC(=O)NC1CCN(CC2(c3cccc(F)c3)CCCC2)CC1
Second: COCCOCC(=O)N1CCC2(CCCN(C3CCOCC3)C2=O)C1 (stereo not given)
The cytotoxicity at 10 µM of the first is higher: -24.7% for the first, -133% for the second.

Compared with `CCc1nc2c(c(NC3CCC3)n1)CCN(C(=O)CO)CC2`, `CCN(C)c1ncnc2c1CCN(C(=O)N1CCCC1)CC2` is lower in cytotoxicity at 10 µM: 5.42% for the first, -6.9% for the second.

Going from `CS(=O)(=O)c1nnc(NC(=O)CCc2ccc(Cl)s2)[nH]1` to `Cc1nsc(C(=O)NCCc2ccc(Cl)cc2)n1`, the cytotoxicity at 10 µM falls from 6.13% to 2.09%.

First: Cc1ccnc(N2CCC(NCCOc3ccccc3)CC2)n1
Second: Cc1ccccc1-n1cc(-c2ccnc(N3CCCC(O)C3)n2)cn1 (stereo not given)
The cytotoxicity at 10 µM of the first is lower: -1.21% for the first, 6.48% for the second.

First: Cc1cnn(C2CCCN(C(=O)c3ccc(-n4cnnn4)cc3)C2)c1 (stereo not given)
Second: Cc1cnn(C2CN(CC(=O)NCCc3c[nH]c4ccccc34)C2)c1
The cytotoxicity at 10 µM of the first is lower: -4.57% for the first, -4.01% for the second.

Going from `O=C(C1CCCc2[nH]ncc21)N1CCCC1` (stereo not given) to `CCN1CC2(CCCCN2C(=O)c2ccn(C)n2)CC1=O` (stereo not given), the cytotoxicity at 10 µM rises from 8.53% to 10.5%.

Compared with `CC[C@H]1CN2CC[C@H]1C[C@@H]2CNCc1ccc2c(c1)OCO2`, `O=C(Nc1cnn(C2CCOCC2)c1)c1ccc2c(c1)OCO2` is higher in cytotoxicity at 10 µM: -5.9% for the first, 3.07% for the second.

Compared with `O=C(NC(CO)CO)c1coc(COc2cccc(F)c2)n1`, `Cc1cc(C(=O)NCc2cccnc2OC(C)C)no1` is lower in cytotoxicity at 10 µM: 12.5% for the first, -7.37% for the second.

Going from `COc1cc(CN[C@@H]2COC[C@H]2Cc2cc(C)no2)cc(OC)c1` to `COCc1cc(CN(C)C(C(=O)O)c2cc(C)c(OC)c(C)c2)n[nH]1` (stereo not given), the cytotoxicity at 10 µM rises from 0.975% to 1.07%.

First: O=C(O)C1CCCN(C(=O)CCn2ccc3c(Br)cccc32)C1 (stereo not given)
Second: O=C(Cn1ccc2ccc(F)cc21)NCc1ccc(C(=O)O)cc1
The cytotoxicity at 10 µM of the first is higher: 10.9% for the first, 6.86% for the second.

First: Cc1nc(O)cc(C2CCN(C(=O)c3ccsc3)CC2)n1
Second: CN(C)CCNC(=O)c1ccc(OC2CCN(C(=O)CO)CC2)c(Cl)c1
The cytotoxicity at 10 µM of the first is lower: -4.97% for the first, -2.43% for the second.

Compared with `CC(C)(C)n1cc(C#N)cc1NC(=O)CCS(=O)(=O)C1CCCC1`, `COCCC(=O)N1CCC(c2ccc3c(NC(C)C)n[nH]c3n2)C1` (stereo not given) is higher in cytotoxicity at 10 µM: -0.935% for the first, 0.691% for the second.

Compared with `CCOC(=O)CC(C)Nc1nc(C(C)(C)C)nc2c1cnn2C` (stereo not given), `CCOCCCNc1cc(C)nn2cnnc12` is lower in cytotoxicity at 10 µM: 6.51% for the first, 2.21% for the second.

First: Cc1cccc(CN2CC[C@@H]3[C@@H](CO[C@H]3CNc3ncccn3)C2)n1
Second: O=C(N[C@@H]1CN(c2ncccn2)C[C@@H]2CCCO[C@@H]21)c1ccncc1
The cytotoxicity at 10 µM of the first is lower: -5.55% for the first, 2.29% for the second.

First: COc1ccc(C(=O)N(C)Cc2nnc3ccccn23)cc1
Second: Cc1cc(CNc2cccc(C(=O)N(C)c3ccccc3)c2)no1
The cytotoxicity at 10 µM of the first is higher: 3.45% for the first, 2.95% for the second.

Compared with `N#CCCN(CCC#N)C(=O)COC1CCCCC1`, `Cc1ccc(N(CCC#N)C(=O)CCc2cscn2)cc1C` is higher in cytotoxicity at 10 µM: 0.631% for the first, 6.36% for the second.

Compared with `Cc1nc(CC(=O)N(C)C2CCCN(CCc3ccccc3)C2)cs1` (stereo not given), `c1cncc(COc2ccccc2CNC2CCc3ncnn3C2)c1` (stereo not given) is lower in cytotoxicity at 10 µM: 3.13% for the first, -3.69% for the second.

First: Cc1ccc(S(=O)(=O)N2C[C@H]3C[C@H](NC(=O)c4cscn4)[C@H]3C2)cc1
Second: COC(=O)[C@@H]1Cc2ncn(C)c2CN1S(=O)(=O)c1ccc(C)cc1
The cytotoxicity at 10 µM of the first is higher: 12% for the first, 2.08% for the second.

Compared with `COCC(=O)N1CCCC1c1csc(Nc2cnccn2)n1` (stereo not given), `CNc1snc(C)c1C(=O)N1CCCC(n2ccnc2)C1` (stereo not given) is lower in cytotoxicity at 10 µM: -8.11% for the first, -13.8% for the second.

First: Cc1cccc(CN2C(=O)CCC23CCN(C(=O)c2ccco2)CC3)c1
Second: COC(=O)c1cccc(C(=O)NCc2ccc3c(c2)CCCN3C)c1
The cytotoxicity at 10 µM of the first is higher: 6.09% for the first, -11.7% for the second.

Going from `CC(=O)NCCNC(=O)c1cccc(Cn2nc(C)cc2C)c1` to `CCOc1ccc(NC(=O)c2oc(CC)cc2C)cc1CO`, the cytotoxicity at 10 µM rises from -10.3% to 2.05%.

Compared with `CC(Cn1cccn1)NC(=O)Nc1ccc(F)cc1` (stereo not given), `CC(C)NS(=O)(=O)c1cc(C(=O)O)cc(-c2ccc3c(c2)OCO3)c1` is lower in cytotoxicity at 10 µM: 19.7% for the first, 0.873% for the second.

Compared with `c1ccc(-c2noc(CNC3CCc4ncnn4C3)n2)nc1` (stereo not given), `CC1c2ncc(CN3CCN(C)CC3)n2CCN1Cc1ccccn1` (stereo not given) is higher in cytotoxicity at 10 µM: -11.7% for the first, -0.23% for the second.

First: CCCOc1ccc(OCCN2CCOCS2(=O)=O)cc1
Second: CCc1ncnc(N2CCOCC2C2CC2)c1F (stereo not given)
The cytotoxicity at 10 µM of the first is higher: 5.56% for the first, -6.62% for the second.

Compared with `Cc1ccnc(NCc2cn3c(C)csc3n2)n1`, `CCc1noc(CN(Cc2cccs2)CC2CCCO2)n1` (stereo not given) is lower in cytotoxicity at 10 µM: -5.66% for the first, -8.66% for the second.

Going from `O=C(NCc1ccccn1)[C@@H]1COC[C@H]2CN(C3CCOCC3)C[C@H]21` to `O=C(c1cocn1)N1CCC2(CC1)CC(OCC1CC1)CO2` (stereo not given), the cytotoxicity at 10 µM rises from 2.52% to 10%.

Going from `O=C(CN1CCSC2(CCCCC2)C1)NCC(F)(F)F` to `CCN1CCN(CC(O)c2cc(Cl)ccc2Cl)CC1` (stereo not given), the cytotoxicity at 10 µM rises from -6.4% to 0.388%.
